Here are results for two compounds from ChEMBL document CHEMBL3124882, “Semi-synthesis of acylated triterpenes from olive-oil industry wastes for the development of anticancer and anti-HIV agents” (Eur J Med Chem, 2014).

As a reminder, the IC50 is the concentration needed to halve the response being measured.

In experiment [1] the test system is B16-F10. Put plainly: Induction of apoptosis in mouse B16F10 cells assessed as total apoptotic cells at 2 X IC50 after 72 hrs by annexin V-FITC/propidium iodide staining-based FACS analysis (reference value: 13.7 +/- 2.7%). Type of experiment: functional.
For experiment [2], the system named is B16-F10. Put plainly: Induction of apoptosis in mouse B16F10 cells assessed as necrotic cells at IC50 after 72 hrs by annexin V-FITC/propidium iodide staining-based FACS analysis (reference value: 4.0 +/- 0.6%). Type of experiment: functional.
Experiment [3] relates to B16-F10. Description: Induction of apoptosis in mouse B16F10 cells assessed as necrotic cells at 2 X IC50 after 72 hrs by annexin V-FITC/propidium iodide staining-based FACS analysis (reference value: 4.0 +/- 0.6%). Type of experiment: functional. A general note: A flow cytometer gives signals particle by particle.
The subject of experiment [4] is B16-F10. Description: Induction of apoptosis in mouse B16F10 cells assessed as late apoptotic cells at 2 X IC50 after 72 hrs by annexin V-FITC/propidium iodide staining-based FACS analysis (reference value: 9.8 +/- 2.2%). Type of experiment: functional.
The test system of experiment [5] is B16-F10. Put plainly: Induction of apoptosis in mouse B16F10 cells assessed as normal cells at 2 X IC50 after 72 hrs by annexin V-FITC/propidium iodide staining-based FACS analysis (reference value: 77.9 +/- 1.5%). Type of experiment: functional.
For experiment [6], the system named is B16-F10. Description: Induction of apoptosis in mouse B16F10 cells assessed as total apoptotic cells at IC50 after 72 hrs by annexin V-FITC/propidium iodide staining-based FACS analysis (reference value: 13.7 +/- 2.7%). Type of experiment: functional.
Experiment [7] concerns B16-F10. Put plainly: Induction of apoptosis in mouse B16F10 cells assessed as late apoptotic cells at IC50 after 72 hrs by annexin V-FITC/propidium iodide staining-based FACS analysis (reference value: 9.8 +/- 2.2%). In kind it is functional.
In experiment [8] the test system is B16-F10. Description: Induction of apoptosis in mouse B16F10 cells assessed as early apoptotic cells at IC50 after 72 hrs by annexin V-FITC/propidium iodide staining-based FACS analysis (reference value: 3.9 +/- 0.4%). Type of experiment: functional.
Experiment [9] addresses Protease (Human immunodeficiency virus 1, UniProt Q9YQ12). Description: Inhibition of HIV1 recombinant protease expressed in Escherichia coli using Abz-Ala-Arg-Val-Nle-Tyr(NO2)-Glu-Ala-Nle-NH2 as substrate by FRET assay.
Experiment [10] concerns B16-F10. Put plainly: Induction of apoptosis in mouse B16F10 cells assessed as normal cells at IC50 after 72 hrs by annexin V-FITC/propidium iodide staining-based FACS analysis (reference value: 77.9 +/- 1.5%). Type of experiment: functional.
The subject of experiment [11] is B16-F10. Description: Cytotoxicity against mouse B16F10 cells after 72 hrs by MTT assay. In kind it is functional, cell-based. To be noted: B16-F10, 72 h. Summed up: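 B16F10 cells (DMEM, 2 mM glutamine, 10% heat-inactivated FCS, penicillin/streptomycin; subconfluent) seeded at 11·10^3 per well and exposed to 0–80 µg/mL for 72 h. Compounds were diluted from a 10 mg/mL stock in 50% DMSO/PBS. MTT 0.5 mg/mL for 2 h, formazan dissolved in DMSO, absorbance at 550 nm. Viability is relative to untreated controls; IC50 from four assays of six replicates, mean ± S.E.M.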

Experiment [12] deals with B16-F10. Put plainly: Induction of apoptosis in mouse B16F10 cells assessed as early apoptotic cells at 2 X IC50 after 72 hrs by annexin V-FITC/propidium iodide staining-based FACS analysis (reference value: 3.9 +/- 0.4%). Type of experiment: functional.
Experiment [13] concerns B16-F10. Description: Induction of ROS generation in mouse B16F10 cells at IC50 to 2 X IC50 after 72 hrs by rhodamine123/propidium iodide staining-based FACS analysis. In kind it is functional, cell-based. Summed up:
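B16F10 cells, 11·10^4 per well, treated 72 h at IC50 or 2×IC50, then given fresh medium with dihydrorhodamine 123 at a final 5 µg/mL for 30 min. Cells washed, resuspended in PBS and read by flow cytometry for Rh123 and PI fluorescence (excitation 500 nm, emission 536 nm). Rh123+ cells scored ROS-positive regardless of PI. Three experiments in duplicate, mean ± S.E.M.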

The structures appear in SMILES notation. Activity calls are given as the source filed them. The rule behind the calls is not given here.

Sequence of Protease (Q9YQ12 whole entry): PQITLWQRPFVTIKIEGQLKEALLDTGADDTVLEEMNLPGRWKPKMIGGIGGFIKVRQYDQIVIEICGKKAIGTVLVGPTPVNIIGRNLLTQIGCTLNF

Regarding `CC1(C)CC[C@]2(C(=O)OCc3ccccc3)CC[C@]3(C)C(=CC[C@@H]4[C@@]5(C)C[C@@H](OC(=O)c6ccccc6C(=O)O)[C@H](O)C(C)(C)[C@@H]5CC[C@]43C)[C@@H]2C1`, the Activity is recorded as 89.7% in experiment [1]; 2.5% in experiment [2]; 7.5% in experiment [3]; 46.2% in experiment [4]; 2.9% in [5]; 64.7% in experiment [6]. Further, the Activity in [7] was found to be 22.5%; in experiment [8] it was 42.2%; in experiment [10], 32.8%; in experiment [12], 43.6%. Besides, the IC50 in experiment [9] was determined as 0.8 µM; in [11], 73.2 µM. The result in experiment [13] was inactive.
As to `CCCCCC(=O)O[C@@H]1C[C@]2(C)[C@H]3CC=C4[C@@H]5CC(C)(C)CC[C@]5(C(=O)O)CC[C@@]4(C)[C@]3(C)CC[C@H]2C(C)(C)[C@H]1O`, the Activity in experiment [1] is 80.2%; in [2], 3.9%; in experiment [3] it was 1.1%; in [4], 17.5%; in experiment [5], 18.9%; in experiment [6] it was 61.4%. Besides, the Activity amounted to 19% in experiment [7], 42.4% in experiment [8], 34.8% in experiment [10] and 62.7% in [12]. The IC50 in experiment [9] turned out to be 124 µM; in experiment [11], 34.6 µM. Besides, the result in experiment [13] was Active.
